The record followed here is PubChem BioAssay AID624313 (The Scripps Research Institute Molecular Screening Center, 2012).

In the assay the test system is HEK293 CYP11A1 promoter CAT reporter, ELISA absorbance. Kind of assay: activators of CYP11A1 promoter CAT reporter, late-stage follow-up, counter-screen for DAX1 inhibitor project, cell-based, absorbance, HEK293 (AID 624313). The settings on record: at 100 µM (top of the series). The method in brief: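 Test system: transfected HEK293 with CYP11A1-promoter CAT reporter / Doses: 3-point twofold dilution series, nominal top 100 µM / Detection: colorimetric enzyme immunoassay of CAT protein, absorbance / Read-out: CAT signal relative to DMSO-treated wells / Benchmarks: pSG5 empty-vector positive control, DMSO reference / Replication: triplicate per dose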
Background: The purpose of a counterscreen is to sort out artefacts and off-target activity.

Each structure is given as a SMILES string. Active and inactive are the calls of the source.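 Rule for the calls: active = reporter absorbance over solvent-only wells above 1.25 at every tested dose; inactive = the rest.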

For the molecule `Cn1c(=O)n(C)c2cc(C(=O)Nc3ccc4c(c3)OCO4)ccc21`, the relative activity ratio was 0.52 (inactive). Regarding `Cn1c(=O)n(C)c2cc(C(=O)Nc3ccc4c(c3)OCCO4)ccc21`, the relative activity ratio is 0.27 (inactive).
